Test results taken from ChEMBL document CHEMBL1933006, “Mechanistic analysis of muraymycin analogues: a guide to the design of MraY inhibitors” (J Med Chem, 2011).
≈ marks a conversion by molar mass, not a printed value.

Legend:
Format in all cases: functional
Enterococcus faecium [1] = test: Antibacterial activity against Enterococcus faecium ATCC 19434 after 20 hrs by broth microdilution method; details: ATCC 19434, 20 h
Method in brief: (§1)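 NCCLS broth microdilution in cation-adjusted Mueller–Hinton broth. Serial 2-fold compound dilutions were inoculated with 5 × 10⁴ CFU per 0.1 mL and incubated at 35 °C for 20 h before scoring the MIC.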

Enterococcus faecalis [2] = test: Antibacterial activity against Enterococcus faecalis ATCC 29212 after 20 hrs by broth microdilution method; details: ATCC 29212, 20 h; method in brief: as §1
Staphylococcus aureus [3] = test: Antibacterial activity against methicillin-resistant Staphylococcus aureus isolate SR3637 after 20 hrs by broth microdilution method; details: isolate SR3637, 20 h; method in brief: as §1
Enterococcus faecium [4] = test: Antibacterial activity against vancomycin-resistant Enterococcus faecium SR7917 after 20 hrs by broth microdilution method; details: SR7917, 20 h; method in brief: as §1
Enterococcus faecalis [5] = test: Antibacterial activity against vancomycin-resistant Enterococcus faecalis SR7914 after 20 hrs by broth microdilution method; details: SR7914, 20 h; method in brief: as §1
Staphylococcus aureus [6] = test: Antibacterial activity against methicillin-sensitive […] Staphylococcus aureus ATCC 29213 after 20 hrs by broth microdilution method; details: ATCC 29213, 20 h; method in brief: as §1

Compound	MIC (Enterococcus faecium [1]) [µg/mL]	MIC (Enterococcus faecalis [2]) [µg/mL]	MIC (Staphylococcus aureus [3]) [µg/mL]	MIC (Enterococcus faecium [4]) [µg/mL]	MIC (Enterococcus faecalis [5]) [µg/mL]	MIC (Staphylococcus aureus [6]) [µg/mL]
CCCCOc1ccc(-c2ccc(CC[C@@H](NC(=O)[C@@H](NC(=O)N[C@H](C(=O)O)C(C)C)[C@@H]3CCNC(=N)N3)C(=O)NCCCN[C@H](C(=O)O)[C@H](O[C@@H]3O[C@H](CN)[C@@H](O)[C@H]3O)[C@H]3O[C@@H](n4ccc(=O)[nH]c4=O)[C@H](O)[C@@H]3O)cc2)cc1	4 (≈ 3.6 µM)	32 (≈ 28.8 µM)	64 (≈ 57.5 µM)	8 (≈ 7.19 µM)	64 (≈ 57.5 µM)	64 (≈ 57.5 µM)
CCCCCCCCCCCCCCC[C@H](NC(=O)[C@@H](N)[C@@H]1CCNC(=N)N1)C(=O)NCCCN[C@H](C(=O)O)[C@H](O[C@@H]1O[C@H](CN)[C@@H](O)[C@H]1O)[C@H]1O[C@@H](n2ccc(=O)[nH]c2=O)[C@H](O)[C@@H]1O	–	4 (≈ 4.31 µM)	8 (≈ 8.63 µM)	8 (≈ 8.63 µM)	4 (≈ 4.31 µM)	8 (≈ 8.63 µM)
CCCCCCCCCCCCCCC[C@H](NC(=O)[C@@H](N)CCCSC)C(=O)NCCCN[C@H](C(=O)O)[C@H](O[C@@H]1O[C@H](CN)[C@@H](O)[C@H]1O)[C@H]1O[C@@H](n2ccc(=O)[nH]c2=O)[C@H](O)[C@@H]1O	–	4 (≈ 4.36 µM)	8 (≈ 8.71 µM)	8 (≈ 8.71 µM)	4 (≈ 4.36 µM)	8 (≈ 8.71 µM)
CCCCCCCCCCCCCCC[C@H](NC(=O)[C@@H](N)CCCN)C(=O)NCCCN[C@H](C(=O)O)[C@H](O[C@@H]1O[C@H](CN)[C@@H](O)[C@H]1O)[C@H]1O[C@@H](n2ccc(=O)[nH]c2=O)[C@H](O)[C@@H]1O	–	4 (≈ 4.51 µM)	4 (≈ 4.51 µM)	8 (≈ 9.02 µM)	4 (≈ 4.51 µM)	4 (≈ 4.51 µM)
CCCCCCCCCCCCCCC[C@H](NC(=O)[C@@H](N)CCCNC(=N)N)C(=O)NCCCN[C@H](C(=O)O)[C@H](O[C@@H]1O[C@H](CN)[C@@H](O)[C@H]1O)[C@H]1O[C@@H](n2ccc(=O)[nH]c2=O)[C@H](O)[C@@H]1O	–	4 (≈ 4.31 µM)	4 (≈ 4.31 µM)	4 (≈ 4.31 µM)	4 (≈ 4.31 µM)	4 (≈ 4.31 µM)
CCCCCCCCCCCCCCC[C@@H](NC(=O)[C@@H](NC(=O)OCc1ccccc1)[C@@H]1CCNC(=N)N1)C(=O)NCCCN[C@H](C(=O)O)[C@H](O[C@@H]1O[C@H](CN)[C@@H](O)[C@H]1O)[C@H]1O[C@@H](n2ccc(=O)[nH]c2=O)[C@H](O)[C@@H]1O	–	4 (≈ 3.77 µM)	8 (≈ 7.54 µM)	4 (≈ 3.77 µM)	4 (≈ 3.77 µM)	8 (≈ 7.54 µM)
CCCCCCOc1ccc(-c2ccc([C@@H](NC(=O)[C@@H](NC(=O)N[C@H](C(=O)O)C(C)C)[C@@H]3CCNC(=N)N3)C(=O)NCCCN[C@H](C(=O)O)[C@H](O[C@@H]3O[C@H](CN)[C@@H](O)[C@H]3O)[C@H]3O[C@@H](n4ccc(=O)[nH]c4=O)[C@H](O)[C@@H]3O)cc2)cc1	4 (≈ 3.6 µM)	16 (≈ 14.4 µM)	16 (≈ 14.4 µM)	8 (≈ 7.19 µM)	16 (≈ 14.4 µM)	16 (≈ 14.4 µM)
CCCCCCCCCCCCCCC[C@H](NC(=O)[C@@H](NC(=O)OCc1ccccc1)[C@@H]1CCNC(=N)N1)C(=O)NCCCN[C@H](C(=O)O)[C@H](O[C@@H]1O[C@H](CN)[C@@H](O)[C@H]1O)[C@H]1O[C@@H](n2ccc(=O)[nH]c2=O)[C@H](O)[C@@H]1O	–	4 (≈ 3.77 µM)	8 (≈ 7.54 µM)	8 (≈ 7.54 µM)	4 (≈ 3.77 µM)	8 (≈ 7.54 µM)
CCCCCCCCCCCCCCC[C@@H](NC(=O)[C@H](CCCN)NC(=O)N[C@H](C(=O)O)C(C)C)C(=O)NCCCN[C@H](C(=O)O)[C@H](O[C@@H]1O[C@H](CN)[C@@H](O)[C@H]1O)[C@H]1O[C@@H](n2ccc(=O)[nH]c2=O)[C@H](O)[C@@H]1O	–	8 (≈ 7.77 µM)	8 (≈ 7.77 µM)	8 (≈ 7.77 µM)	8 (≈ 7.77 µM)	4 (≈ 3.88 µM)
CCCCCCCCCCCCCCC[C@H](NC(=O)[C@H](CCCN)NC(=O)N[C@H](C(=O)O)C(C)C)C(=O)NCCCN[C@H](C(=O)O)[C@H](O[C@@H]1O[C@H](CN)[C@@H](O)[C@H]1O)[C@H]1O[C@@H](n2ccc(=O)[nH]c2=O)[C@H](O)[C@@H]1O	–	8 (≈ 7.77 µM)	2 (≈ 1.94 µM)	4 (≈ 3.88 µM)	8 (≈ 7.77 µM)	4 (≈ 3.88 µM)
CC(C)[C@H](NC(=O)N[C@H](C(=O)N[C@H](CCCCCCCc1ccc(-c2ccccc2)cc1)C(=O)NCCCN[C@H](C(=O)O)[C@H](O[C@@H]1O[C@H](CN)[C@@H](O)[C@H]1O)[C@H]1O[C@@H](n2ccc(=O)[nH]c2=O)[C@H](O)[C@@H]1O)[C@@H]1CCNC(=N)N1)C(=O)O	4 (≈ 3.6 µM)	8 (≈ 7.21 µM)	16 (≈ 14.4 µM)	4 (≈ 3.6 µM)	16 (≈ 14.4 µM)	8 (≈ 7.21 µM)
CN[C@H](CC(C)C)C(=O)N[C@H]1C(=O)N[C@@H](CC(N)=O)C(=O)N[C@H]2C(=O)N[C@H]3C(=O)N[C@H](C(=O)N[C@H](C(=O)O)c4cc(O)cc(O)c4-c4cc3ccc4O)[C@H](O)c3ccc(c(Cl)c3)Oc3cc2cc(c3O[C@@H]2O[C@H](CO)[C@@H](O)[C@H](O)[C@H]2O[C@H]2C[C@](C)(N)[C@H](O)[C@H](C)O2)Oc2ccc(cc2Cl)[C@H]1O [VANCOMYCIN]	–	1 (≈ 0.69 µM)	–	> 64	> 64	–
CCCCCCCCCCCCCCC[C@@H](NC(=O)[C@H](CCCNC(=N)N)NC(=O)N[C@H](C(=O)O)C(C)C)C(=O)NCCCN[C@H](C(=O)O)[C@H](O[C@@H]1O[C@H](CN)[C@@H](O)[C@H]1O)[C@H]1O[C@@H](n2ccc(=O)[nH]c2=O)[C@H](O)[C@@H]1O	–	4 (≈ 3.73 µM)	4 (≈ 3.73 µM)	2 (≈ 1.87 µM)	4 (≈ 3.73 µM)	4 (≈ 3.73 µM)
CCCCCCCCCCCCCCC[C@H](NC(=O)[C@H](CCCNC(=N)N)NC(=O)N[C@H](C(=O)O)C(C)C)C(=O)NCCCN[C@H](C(=O)O)[C@H](O[C@@H]1O[C@H](CN)[C@@H](O)[C@H]1O)[C@H]1O[C@@H](n2ccc(=O)[nH]c2=O)[C@H](O)[C@@H]1O	–	2 (≈ 1.87 µM)	2 (≈ 1.87 µM)	1 (≈ 0.933 µM)	2 (≈ 1.87 µM)	2 (≈ 1.87 µM)
CCCCCCCCCCCCCCC[C@H](NC(=O)[C@@H](NC(=O)N[C@H](C(=O)O)C(C)C)[C@H]1CCNC(=N)N1)C(=O)NCCCN[C@H](C(=O)O)[C@H](O[C@@H]1O[C@H](CN)[C@@H](O)[C@H]1O)[C@H]1O[C@@H](n2ccc(=O)[nH]c2=O)[C@H](O)[C@@H]1O	–	2 (≈ 1.87 µM)	2 (≈ 1.87 µM)	2 (≈ 1.87 µM)	4 (≈ 3.74 µM)	2 (≈ 1.87 µM)
CCCCCCCCCCCCCCC[C@@H](NC(=O)[C@@H](NC(=O)N[C@H](C(=O)O)C(C)C)[C@H]1CCNC(=N)N1)C(=O)NCCCN[C@H](C(=O)O)[C@H](O[C@@H]1O[C@H](CN)[C@@H](O)[C@H]1O)[C@H]1O[C@@H](n2ccc(=O)[nH]c2=O)[C@H](O)[C@@H]1O	–	2 (≈ 1.87 µM)	2 (≈ 1.87 µM)	4 (≈ 3.74 µM)	4 (≈ 3.74 µM)	4 (≈ 3.74 µM)
CCCCCCCCCCCCCCC[C@@H](NC(=O)[C@@H](N)[C@@H]1CCNC(=N)N1)C(=O)NCCCN[C@H](C(=O)O)[C@H](O[C@@H]1O[C@H](CN)[C@@H](O)[C@H]1O)[C@H]1O[C@@H](n2ccc(=O)[nH]c2=O)[C@H](O)[C@@H]1O	–	4 (≈ 4.31 µM)	8 (≈ 8.63 µM)	8 (≈ 8.63 µM)	8 (≈ 8.63 µM)	8 (≈ 8.63 µM)
